Measurements gathered from unrelated publications.
Each line is one published result; the experiments were not run side by side.
Observed: microbial growth

O=[N+]([O-])c1cccc(-c2nc3ccccc3[nH]2)c1  MIC (Aspergillus niger; ATCC16404): 512 µg/mL
CCCCCCCCCCCCCCN1CCOCC1  MIC (Lodderomyces parapsilosis; broth dilution; ATCC22019; 48 h): > 31.3 µg/mL
CC(=O)c1ccc(-c2ccc3oc(C(=O)c4cc(O)c(O)c(O)c4)cc3c2)cc1  MIC (Lodderomyces parapsilosis; broth dilution): 2 to 4 µg/mL
CCCCCCCCN1CCN(CC(O)(Cn2cncn2)c2ccc(F)cc2F)CC1 (stereo not shown)  MIC (Lodderomyces parapsilosis; broth dilution; ATCC22019; 48 h): 0.03 µg/mL
Clc1ccc(-c2nc3ccccc3[nH]2)cc1Cl  MIC (Aspergillus niger; ATCC16404): 256 µg/mL
CC1=NN(CNc2ccccc2[N+](=O)[O-])C(=O)C1=NNn1c(-c2ccccc2)nc2ccccc2c1=O  MIC (Aspergillus niger; broth dilution): 50.4 µM
Cc1ccc(C)n1-c1ccc(-c2nnc(-c3c(Cl)cccc3Cl)[nH]2)cc1  MIC (Aspergillus niger; broth dilution; ATCC6275): 2 µg/mL
CCCCCCCCCCN1CCNCC1  MIC (Lodderomyces parapsilosis; broth dilution; ATCC22019; 48 h): 15.6 µg/mL
CCc1cc(Nc2cc(=O)n(CCCCO)c(=O)[nH]2)ccc1C  MIC (Bacteroides fragilis; agar dilution; 48 h): > 32 µg/mL
CCCCCCCCCCCCCN1CCNCC1  MIC (Lodderomyces parapsilosis; broth dilution; ATCC22019; 48 h): 1.95 µg/mL
Clc1ccccc1-c1nc2ccccc2[nH]1  MIC (Aspergillus niger; ATCC16404): 512 µg/mL
CCOCCn1cnc2nc(NCc3ccc(Cl)c(Cl)c3)[nH]c(=O)c21  MIC (Bacteroides fragilis; agar dilution; 48 h): > 32 µg/mL
Fc1ccc(C2(Cn3cncn3)CO2)c(F)c1 (stereo not shown)  MIC (Lodderomyces parapsilosis; broth dilution; ATCC22019; 48 h): > 31.3 µg/mL
c1ccc2c(-c3nc4ccccc4[nH]3)c3ccccc3cc2c1  MIC (Aspergillus niger; ATCC16404): 256 µg/mL
CC1=NN(CNc2ccc(Cl)cc2)C(=O)C1=NNn1c(-c2ccccc2)nc2ccccc2c1=O  MIC (Aspergillus niger; broth dilution): 51.5 µM
CSc1ccc(-c2nc3ccccc3[nH]2)cc1  MIC (Aspergillus niger; ATCC16404): 64 µg/mL
Cc1ccc(C)n1-c1ccc(-c2nnc(-c3ccc(N(C)C)cc3)[nH]2)cc1  MIC (Aspergillus niger; broth dilution; ATCC6275): 62.5 µg/mL
Cc1ccc2nc(-c3ccc(Cl)cc3)[nH]c2c1  MIC (Aspergillus niger; ATCC16404): 256 µg/mL
Cc1ccc(C)n1-c1ccc(-c2nnc(-c3ccccc3Cl)[nH]2)cc1  MIC (Aspergillus niger; broth dilution; ATCC6275): 8 µg/mL
